pEC50, pIC50: −log10 of the molar value.
Assays:
Huntingtin [1] = molecular target: T1, Huntingtin (Homo sapiens, UniProt P42858); assay: Inhibition of Huntingtin protein aggregation by cell based assay; settings: for pIC50: read-out: IC50
How it was run: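 Stable transfectants express mutant huntingtin fused to mCFP from a tet-regulatable gene. Cells are seeded in 96-well format and treated with compound for 72 h. Controls are 2 μg/mL doxycycline and 0.1% DMSO (no dox). Aggregation is scored as the presence and magnitude of fluorescent intracellular inclusions (% cells with aggregates, aggregates per cell), and an IC50 is derived.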

Huntingtin [2] = molecular target: T1, Huntingtin; assay: Inhibition of Huntingtin protein aggregation by yeast based assay

T1 sequence (P42858 whole entry, the tested form may be a part): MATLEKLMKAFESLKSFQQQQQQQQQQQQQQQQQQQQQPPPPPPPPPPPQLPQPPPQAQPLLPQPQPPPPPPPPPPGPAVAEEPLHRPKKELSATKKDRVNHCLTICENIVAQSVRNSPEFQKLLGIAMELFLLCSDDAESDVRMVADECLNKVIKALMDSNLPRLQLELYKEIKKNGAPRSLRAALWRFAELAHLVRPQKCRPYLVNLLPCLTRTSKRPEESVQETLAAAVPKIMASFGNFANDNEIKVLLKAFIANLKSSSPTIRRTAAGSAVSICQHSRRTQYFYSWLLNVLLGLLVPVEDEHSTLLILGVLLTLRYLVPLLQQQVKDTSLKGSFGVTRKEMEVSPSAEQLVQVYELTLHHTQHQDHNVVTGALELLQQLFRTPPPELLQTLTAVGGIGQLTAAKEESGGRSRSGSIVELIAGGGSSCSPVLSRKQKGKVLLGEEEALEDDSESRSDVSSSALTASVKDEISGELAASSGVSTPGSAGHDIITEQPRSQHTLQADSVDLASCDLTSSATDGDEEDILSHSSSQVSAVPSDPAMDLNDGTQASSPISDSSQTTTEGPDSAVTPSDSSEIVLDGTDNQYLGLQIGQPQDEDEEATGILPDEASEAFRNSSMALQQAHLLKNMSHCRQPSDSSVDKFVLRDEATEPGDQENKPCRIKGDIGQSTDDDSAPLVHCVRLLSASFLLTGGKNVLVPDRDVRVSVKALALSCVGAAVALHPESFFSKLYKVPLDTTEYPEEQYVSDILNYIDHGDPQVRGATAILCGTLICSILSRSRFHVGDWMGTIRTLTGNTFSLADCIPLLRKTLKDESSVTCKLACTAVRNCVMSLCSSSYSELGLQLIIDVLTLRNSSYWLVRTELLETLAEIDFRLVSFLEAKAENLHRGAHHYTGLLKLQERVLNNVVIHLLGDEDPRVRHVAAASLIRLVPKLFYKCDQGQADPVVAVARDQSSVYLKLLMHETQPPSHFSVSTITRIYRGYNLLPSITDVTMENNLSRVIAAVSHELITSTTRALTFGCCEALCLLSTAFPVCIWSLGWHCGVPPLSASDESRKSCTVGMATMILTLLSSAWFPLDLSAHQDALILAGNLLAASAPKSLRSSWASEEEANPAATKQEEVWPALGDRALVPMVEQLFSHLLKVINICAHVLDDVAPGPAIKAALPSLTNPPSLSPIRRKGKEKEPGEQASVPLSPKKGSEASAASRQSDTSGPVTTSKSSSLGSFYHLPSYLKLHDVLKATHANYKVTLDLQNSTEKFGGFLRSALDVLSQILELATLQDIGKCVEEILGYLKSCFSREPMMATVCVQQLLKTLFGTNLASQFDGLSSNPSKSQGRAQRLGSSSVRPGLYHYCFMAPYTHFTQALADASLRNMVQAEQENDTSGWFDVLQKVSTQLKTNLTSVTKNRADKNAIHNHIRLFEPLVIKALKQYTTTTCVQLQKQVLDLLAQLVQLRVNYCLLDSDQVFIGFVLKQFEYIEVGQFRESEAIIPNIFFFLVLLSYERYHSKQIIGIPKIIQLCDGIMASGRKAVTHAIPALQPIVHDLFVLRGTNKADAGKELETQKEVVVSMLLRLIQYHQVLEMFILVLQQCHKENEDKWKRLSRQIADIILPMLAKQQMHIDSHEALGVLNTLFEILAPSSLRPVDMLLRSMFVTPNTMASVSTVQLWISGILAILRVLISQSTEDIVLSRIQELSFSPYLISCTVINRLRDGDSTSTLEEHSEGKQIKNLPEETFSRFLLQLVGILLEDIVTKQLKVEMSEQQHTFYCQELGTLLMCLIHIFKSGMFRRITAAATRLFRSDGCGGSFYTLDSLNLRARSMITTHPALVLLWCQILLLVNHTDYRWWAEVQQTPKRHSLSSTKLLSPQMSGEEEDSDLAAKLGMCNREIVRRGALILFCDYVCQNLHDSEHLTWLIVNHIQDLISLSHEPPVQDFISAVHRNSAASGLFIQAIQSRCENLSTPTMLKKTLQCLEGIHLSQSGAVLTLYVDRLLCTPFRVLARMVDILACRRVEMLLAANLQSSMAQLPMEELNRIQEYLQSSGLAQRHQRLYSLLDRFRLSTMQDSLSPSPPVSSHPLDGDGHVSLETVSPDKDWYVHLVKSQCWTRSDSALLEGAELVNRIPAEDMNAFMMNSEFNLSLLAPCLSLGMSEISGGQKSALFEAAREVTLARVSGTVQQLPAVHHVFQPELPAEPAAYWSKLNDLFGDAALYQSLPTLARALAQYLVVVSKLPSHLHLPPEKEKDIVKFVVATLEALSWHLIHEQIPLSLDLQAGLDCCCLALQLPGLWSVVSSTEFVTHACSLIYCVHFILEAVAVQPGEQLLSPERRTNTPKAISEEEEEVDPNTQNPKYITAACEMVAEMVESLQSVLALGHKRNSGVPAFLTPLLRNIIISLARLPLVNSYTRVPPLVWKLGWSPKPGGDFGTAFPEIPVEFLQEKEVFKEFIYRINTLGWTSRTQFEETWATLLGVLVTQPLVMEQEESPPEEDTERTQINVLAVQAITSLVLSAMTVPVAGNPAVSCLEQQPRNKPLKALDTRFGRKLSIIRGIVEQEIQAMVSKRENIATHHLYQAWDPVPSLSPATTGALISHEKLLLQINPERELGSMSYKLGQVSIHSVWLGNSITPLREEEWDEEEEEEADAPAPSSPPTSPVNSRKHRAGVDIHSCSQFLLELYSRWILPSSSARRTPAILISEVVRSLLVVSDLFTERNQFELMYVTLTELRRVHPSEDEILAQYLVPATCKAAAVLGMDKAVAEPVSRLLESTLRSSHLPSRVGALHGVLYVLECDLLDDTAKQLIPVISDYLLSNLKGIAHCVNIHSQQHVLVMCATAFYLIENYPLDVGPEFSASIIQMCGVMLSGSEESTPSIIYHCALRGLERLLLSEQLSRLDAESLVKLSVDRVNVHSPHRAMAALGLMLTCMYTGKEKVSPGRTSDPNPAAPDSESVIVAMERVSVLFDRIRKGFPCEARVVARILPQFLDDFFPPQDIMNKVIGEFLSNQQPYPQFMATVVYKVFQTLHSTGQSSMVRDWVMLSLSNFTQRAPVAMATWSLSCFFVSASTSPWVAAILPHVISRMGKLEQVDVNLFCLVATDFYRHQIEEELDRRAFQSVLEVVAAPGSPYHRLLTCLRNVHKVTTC

Row | SMILES | pIC50 (Huntingtin [1]) | pEC50 (Huntingtin [2]) | IC50 (Huntingtin [1])
1 | Brc1ccc2ncnc(N3CCNCC3)c2c1 | 5.56 |  | 
2 | CCOC(=O)COc1ccc(CCNc2ncnc3ccc(Cl)cc23)cc1 | 5.35 |  | 
3 | C=CCNc1ncnc2ccc(Br)cc12 | 5.27 | 4.30 | 
4 | CCCNc1ncnc2ccc(Br)cc12 | 5.09 | 4.30 | 
5 | Nc1ccc2ncnc(NCCc3ccc(Oc4ccccc4)cc3)c2c1 |  |  | Not Active
6 | Oc1ccc(CCNc2ncnc3ccc(Cl)cc23)cc1 | 6.15 |  | 
7 | Clc1ccc2ncnc(NCCc3ccc(Oc4ccccc4)cc3)c2c1 |  |  | Not Active
8 | CCN1CCN(c2ncnc3ccc(Cl)cc23)CC1 | 5.44 |  | 
9 | CCN1CCN(c2ncnc3ccc(Br)cc23)CC1 | 5.66 |  | 
10 | Brc1ccc2ncnc(N3CCN(Cc4ccc5c(c4)OCO5)CC3)c2c1 |  |  | Not Active
11 | Clc1ccc2ncnc(NCCc3ccc(OC4CCCC4)cc3)c2c1 |  |  | Not Active
12 | Clc1ccc(CCNc2ncnc3ccc(Br)cc23)cc1 |  |  | Not Active
13 | CCN1CCN(c2ncnc3ccc(F)cc23)CC1 | 5.28 |  | 
14 | Clc1ccc2ncnc(N3CCN(Cc4ccc5c(c4)OCO5)CC3)c2c1 | 5.97 |  | 
15 | Fc1ccc2ncnc(NCCc3ccc(Cl)cc3)c2c1 |  |  | Not Active
16 | Clc1ccc(CCNc2ncnc3ccc(Cl)cc23)cc1 | 5.46 |  | 
17 | CN1CCN(c2ncnc3ccc(F)cc23)CC1 | < 5.00 |  | 
18 | CN1CCN(c2ncnc3ccccc23)CC1 | < 5.00 |  | 
19 | CN1CCN(c2ncnc3ccc(Br)cc23)CC1 | 5.88 |  | 
20 | Oc1ccc(CCNc2ncnc3ccc(Br)cc23)cc1 | 5.95 |  | 
21 | CN1CCN(c2ncnc3ccc(Cl)cc23)CC1 | < 5.00 |  | 
22 | CCN1CCN(c2ncnc3ccccc23)CC1 | < 5.00 |  | 
23 | Fc1ccc2ncnc(N3CCN(Cc4ccc5c(c4)OCO5)CC3)c2c1 | < 5.00 |  | 
24 | Oc1ccc(CCNc2ncnc3ccccc23)cc1 | < 4.80 |  | 
25 | Clc1ccc(CCNc2ncnc3ccccc23)cc1 | 4.98 |  | 
26 | c1ccc2c(N3CCN(Cc4ccc5c(c4)OCO5)CC3)ncnc2c1 | < 5.00 |  | 
27 | Oc1ccc(CCNc2ncnc3ccc(F)cc23)cc1 | 5.20 |  | 
28 | Clc1ccc2ncnc(NCCc3ccc(OCc4ccccc4)cc3)c2c1 |  |  | Not Active
29 | Brc1ccc2ncnc(NCc3ccccc3)c2c1 | 5.21 | 4.30 | 

Reference: ChEMBL document CHEMBL1153324, “Potent inhibitors of Huntingtin protein aggregation in a cell-based assay” (Bioorg Med Chem Lett, 2009)
